Data reported in ChEMBL document CHEMBL4145652, “Chemoenzymatic Synthesis and Pharmacological Characterization of Functionalized Aspartate Analogues As Novel Excitatory Amino Acid Transporter Inhibitors” (J Med Chem, 2018).
The source made the active and inactive calls. The rule behind the calls is not given here.

What was measured:
Type in all cases: cell-based
[1] = target: T1, Excitatory amino acid transporter 2 (Homo sapiens, UniProt P43004); assay: Inhibition of human EAAT2 expressed in HEK293 cells assessed as reduction in [3H]-D-Asp uptake incubated for 4 mins by scintillation counting method; conditions: read-out: IC50
In short: (§1)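 HEK293 cells stably expressing human EAAT1, EAAT2 or EAAT3 were plated 16–24 h before the assay. Cells were washed and incubated with 100 nM [3H]-D-Asp plus graded compound concentrations in HBSS/20 mM HEPES/CaCl2/MgCl2, pH 7.4, for 4 min at 37 °C. Uptake was in the linear range at this time. Nonspecific uptake was defined with 3 mM L-Glu. Cells were washed ice-cold and counted by scintillation. IC50 came from a Hill-equation fit. Three or four independent assays in duplicate.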

[2] = target: T2, Excitatory amino acid transporter 1 (Homo sapiens, UniProt P43003); assay: Potency index, ratio of IC50 for DL-TBOA to IC50 for test compound for inhibition of human EAAT1 expressed in HEK293 cells assessed as reduction in [3H]-D-Asp uptake incubated for 4 mins by scintillation counting method
In short: (§2)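 Stable HEK293 lines expressing human transporter, plated on poly-D-lysine 16–24 h before assay. Washed cells were given HBSS/20 mM HEPES/1 mM CaCl2/1 mM MgCl2, pH 7.4, with 100 nM [3H]-D-Asp plus graded inhibitor for 4 min at 37 °C. Nonspecific uptake was taken with 3 mM L-Glu. IC50 came from a Hill fit; index = DL-TBOA IC50 ÷ test IC50. Three or four independent runs in duplicate.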

[3] = target: T3, Excitatory amino acid transporter 4 (Rattus norvegicus) (UniProt O35921); assay: Potency index, ratio of IC50 for DL-TBOA to IC50 for test compound for inhibition of rat EAAT4 expressed in tsA201 cells assessed as reduction in [3H]-D-Asp uptake incubated for 4 mins by scintillation counting method
T3 sequence (whole entry): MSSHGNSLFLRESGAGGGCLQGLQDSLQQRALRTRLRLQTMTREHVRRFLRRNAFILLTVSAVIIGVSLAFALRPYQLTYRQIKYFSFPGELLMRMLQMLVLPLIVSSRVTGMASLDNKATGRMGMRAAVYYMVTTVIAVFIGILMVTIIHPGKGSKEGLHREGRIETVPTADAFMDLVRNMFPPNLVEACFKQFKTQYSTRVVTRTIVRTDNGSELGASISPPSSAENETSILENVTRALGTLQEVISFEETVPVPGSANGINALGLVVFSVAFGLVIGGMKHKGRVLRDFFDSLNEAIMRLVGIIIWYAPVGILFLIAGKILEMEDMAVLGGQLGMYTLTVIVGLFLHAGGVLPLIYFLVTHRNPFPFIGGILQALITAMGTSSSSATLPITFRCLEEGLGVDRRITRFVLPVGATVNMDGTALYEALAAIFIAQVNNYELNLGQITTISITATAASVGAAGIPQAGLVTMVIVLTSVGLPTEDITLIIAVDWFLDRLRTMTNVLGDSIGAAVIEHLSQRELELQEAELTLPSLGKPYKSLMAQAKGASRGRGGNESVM
In short: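 Stable rat EAAT4 tsA201 line induced with 1 µg/mL tetracycline on plating, 16–24 h before assay. Uptake used 100 nM [3H]-D-Asp with graded inhibitor in HEPES-buffered HBSS, pH 7.4, for 4 min at 37 °C. 3 mM L-Glu defined nonspecific uptake. Scintillation counts were Hill-fitted for IC50; index = DL-TBOA IC50 ÷ test IC50. Three or four independent runs in duplicate.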

[4] = target: T4, Excitatory amino acid transporter 4 (Rattus norvegicus, UniProt O35921); assay: Inhibition of rat EAAT4 expressed in tsA201 cells assessed as reduction in [3H]-D-Asp uptake incubated for 4 mins by scintillation counting method; conditions: read-out: IC50
T4 sequence (O35921 whole entry): T3 sequence (whole entry)
In short: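 Rat EAAT4 stably expressed in tsA201 cells, induced with 1 μg/mL tetracycline during overnight plating. [3H]-D-Asp (100 nM) uptake with graded compound concentrations ran for 4 min at 37 °C in HEPES-buffered HBSS, pH 7.4. Uptake was linear at this time. Nonspecific uptake was defined by 3 mM L-Glu. Read-out by scintillation counting. IC50 came from a Hill-equation fit. Three or four independent assays in duplicate.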

[5] = target: T1, Excitatory amino acid transporter 2; assay: Potency index, ratio of IC50 for NBI59159 to IC50 for test compound for inhibition of human EAAT2 expressed in HEK293 cells assessed as reduction in [3H]-D-Asp uptake incubated for 4 mins by scintillation counting method
[6] = target: T2, Excitatory amino acid transporter 1; assay: Potency index, ratio of IC50 for NBI59159 to IC50 for test compound for inhibition of human EAAT1 expressed in HEK293 cells assessed as reduction in [3H]-D-Asp uptake incubated for 4 mins by scintillation counting method
[7] = target: T5, Excitatory amino acid transporter 3 (Homo sapiens) (UniProt P43005); assay: Potency index, ratio of IC50 for NBI59159 to IC50 for test compound for inhibition of human EAAT3 expressed in HEK293 cells assessed as reduction in [3H]-D-Asp uptake incubated for 4 mins by scintillation counting method
T5 sequence (whole entry): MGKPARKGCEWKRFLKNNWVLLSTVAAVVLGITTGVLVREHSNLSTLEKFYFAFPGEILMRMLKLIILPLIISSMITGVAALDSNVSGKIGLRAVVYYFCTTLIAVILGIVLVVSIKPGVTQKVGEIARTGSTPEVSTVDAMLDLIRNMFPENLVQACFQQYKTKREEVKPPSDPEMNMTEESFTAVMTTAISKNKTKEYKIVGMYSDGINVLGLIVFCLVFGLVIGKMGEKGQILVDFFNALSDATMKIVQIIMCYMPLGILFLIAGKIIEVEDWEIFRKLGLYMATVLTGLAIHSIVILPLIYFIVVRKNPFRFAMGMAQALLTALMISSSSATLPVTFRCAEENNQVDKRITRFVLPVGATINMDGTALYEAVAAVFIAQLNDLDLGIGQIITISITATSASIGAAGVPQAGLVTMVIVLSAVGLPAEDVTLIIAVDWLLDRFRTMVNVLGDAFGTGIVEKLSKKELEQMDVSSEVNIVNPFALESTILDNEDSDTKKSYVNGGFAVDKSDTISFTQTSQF

[8] = target: T6, Excitatory amino acid transporter 3 (Homo sapiens, UniProt P43005); assay: Inhibition of human EAAT3 expressed in HEK293 cells assessed as reduction in [3H]-D-Asp uptake incubated for 4 mins by scintillation counting method
T6 sequence (P43005 whole entry): T5 sequence (whole entry)
In short: as §1, with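 “time.” for “time. Nonspecific uptake was defined with 3 mM L-Glu.”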

[9] = target: T1, Excitatory amino acid transporter 2; assay: Potency index, ratio of IC50 for DL-TBOA to IC50 for test compound for inhibition of human EAAT2 expressed in HEK293 cells assessed as reduction in [3H]-D-Asp uptake incubated for 4 mins by scintillation counting method; in short: as §2
[10] = target: T5, Excitatory amino acid transporter 3 (Homo sapiens); assay: Potency index, ratio of IC50 for DL-TBOA to IC50 for test compound for inhibition of human EAAT3 expressed in HEK293 cells assessed as reduction in [3H]-D-Asp uptake incubated for 4 mins by scintillation counting method; in short: as §2
[11] = target: T2, Excitatory amino acid transporter 1; assay: Inhibition of human EAAT1 expressed in HEK293 cells assessed as reduction in [3H]-D-Asp uptake incubated for 4 mins by scintillation counting method
In short: as §1, with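 “time.” for “time. Nonspecific uptake was defined with 3 mM L-Glu.”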

[12] = target: T1, Excitatory amino acid transporter 2; assay: Potency index, ratio of IC50 for WAY-213613 to IC50 for test compound for inhibition of human EAAT2 expressed in HEK293 cells assessed as reduction in [3H]-D-Asp uptake incubated for 4 mins by scintillation counting method
[13] = target: T2, Excitatory amino acid transporter 1; assay: Potency index, ratio of IC50 for WAY-213613 to IC50 for test compound for inhibition of human EAAT1 expressed in HEK293 cells assessed as reduction in [3H]-D-Asp uptake incubated for 4 mins by scintillation counting method
[14] = target: T3, Excitatory amino acid transporter 4 (Rattus norvegicus); assay: Potency index, ratio of IC50 for WAY-213613 to IC50 for test compound for inhibition of rat EAAT4 expressed in tsA201 cells assessed as reduction in [3H]-D-Asp uptake incubated for 4 mins by scintillation counting method
[15] = target: T5, Excitatory amino acid transporter 3 (Homo sapiens); assay: Potency index, ratio of IC50 for WAY-213613 to IC50 for test compound for inhibition of human EAAT3 expressed in HEK293 cells assessed as reduction in [3H]-D-Asp uptake incubated for 4 mins by scintillation counting method
[16] = target: T2, Excitatory amino acid transporter 1; assay: Substrate activity at human EAAT1 expressed in HEK293 cells assessed as increase in fluorescence level at 300 uM incubated for 30 mins by fluorescence-based FLIPR membrane potential blue assay
In short: (§3)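 Human EAAT1-, EAAT2- or EAAT3-HEK293 cells were loaded with FMP dye (0.5 mg/mL) in Na+-containing HEPES buffer, pH 7.4, for 30 min at 37 °C. Test compound was then added alone to an assay concentration of 300 μM. Fluorescence (ex 525/em 565 nm) was recorded before addition and up to 90 s after. Three independent experiments in triplicate.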

[17] = target: T1, Excitatory amino acid transporter 2; assay: Inhibition of human EAAT2 expressed in HEK293 cells assessed as reduction in EC80 L-glutamate-induced response at 300 uM co-applied with L-glutamate addition by fluorescence-based FLIPR membrane potential blue assay
[18] = target: T1, Excitatory amino acid transporter 2; assay: Substrate activity at human EAAT2 expressed in HEK293 cells assessed as increase in fluorescence level at 300 uM incubated for 30 mins by fluorescence-based FLIPR membrane potential blue assay; in short: as §3
[19] = target: T2, Excitatory amino acid transporter 1; assay: Inhibition of human EAAT1 expressed in HEK293 cells assessed as reduction in EC80 L-glutamate-induced response at 300 uM pre-incubated before L-glutamate addition by fluorescence-based FLIPR membrane potential blue assay
In short: (§4)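 Stably transfected HEK293 cells expressing human EAAT1, EAAT2 or EAAT3, plated the day before on poly-D-lysine-coated plates. Cells were loaded with FMP dye (0.5 mg/mL) in NaCl/KCl/HEPES/glucose buffer, pH 7.4, for 30 min at 37 °C, with test compound at 300 μM present. L-Glu at its EC80 for each transporter was then added. Emission at 565 nm (excitation 525 nm) was read up to 90 s. Three independent experiments in triplicate.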

[20] = target: T5, Excitatory amino acid transporter 3 (Homo sapiens); assay: Inhibition of human EAAT3 expressed in HEK293 cells assessed as reduction in EC80 L-glutamate-induced response at 300 uM pre-incubated before L-glutamate addition by fluorescence-based FLIPR membrane potential blue assay; in short: as §4
[21] = target: T1, Excitatory amino acid transporter 2; assay: Inhibition of human EAAT2 expressed in HEK293 cells assessed as reduction in EC80 L-glutamate-induced response at 300 uM pre-incubated before L-glutamate addition by fluorescence-based FLIPR membrane potential blue assay; in short: as §4
[22] = target: T5, Excitatory amino acid transporter 3 (Homo sapiens); assay: Substrate activity at human EAAT3 expressed in HEK293 cells assessed as increase in fluorescence level at 300 uM incubated for 30 mins by fluorescence-based FLIPR membrane potential blue assay; in short: as §3

T1 sequence (P43004 whole entry): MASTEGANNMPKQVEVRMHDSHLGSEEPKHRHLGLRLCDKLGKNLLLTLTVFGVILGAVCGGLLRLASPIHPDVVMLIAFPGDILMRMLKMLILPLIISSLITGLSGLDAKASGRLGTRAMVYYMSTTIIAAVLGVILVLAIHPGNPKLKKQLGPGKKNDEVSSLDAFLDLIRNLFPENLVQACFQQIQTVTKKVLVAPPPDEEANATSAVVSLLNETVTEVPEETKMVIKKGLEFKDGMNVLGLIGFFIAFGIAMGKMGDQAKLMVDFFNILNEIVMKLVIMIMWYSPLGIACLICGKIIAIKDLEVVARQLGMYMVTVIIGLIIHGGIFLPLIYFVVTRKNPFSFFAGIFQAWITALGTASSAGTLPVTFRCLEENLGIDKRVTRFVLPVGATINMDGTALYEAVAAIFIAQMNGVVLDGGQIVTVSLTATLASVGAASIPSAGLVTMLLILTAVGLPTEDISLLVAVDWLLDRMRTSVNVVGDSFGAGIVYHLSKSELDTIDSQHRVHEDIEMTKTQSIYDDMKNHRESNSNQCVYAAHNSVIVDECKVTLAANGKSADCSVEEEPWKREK
T2 sequence (P43003 whole entry): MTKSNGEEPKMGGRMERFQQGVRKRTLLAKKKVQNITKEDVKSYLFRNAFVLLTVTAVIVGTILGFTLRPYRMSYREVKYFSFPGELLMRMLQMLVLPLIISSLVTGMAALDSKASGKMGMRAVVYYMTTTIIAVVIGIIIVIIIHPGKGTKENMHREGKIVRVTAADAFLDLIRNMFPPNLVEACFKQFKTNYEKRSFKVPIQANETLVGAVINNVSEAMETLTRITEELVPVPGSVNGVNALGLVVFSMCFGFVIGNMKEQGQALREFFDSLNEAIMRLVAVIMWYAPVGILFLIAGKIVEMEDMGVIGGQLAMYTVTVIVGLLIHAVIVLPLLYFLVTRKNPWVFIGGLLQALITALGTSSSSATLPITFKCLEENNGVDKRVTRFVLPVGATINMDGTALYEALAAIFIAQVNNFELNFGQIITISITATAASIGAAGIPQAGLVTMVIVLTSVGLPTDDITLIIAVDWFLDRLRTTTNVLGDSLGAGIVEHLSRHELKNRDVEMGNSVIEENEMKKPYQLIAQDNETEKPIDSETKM

SMILES | IC50 [1] | Ratio IC50 [2] | Ratio IC50 [3] | IC50 [4] | IC50 [8] | Ratio IC50 [9] | Ratio IC50 [10] | IC50 [11] | also measured
N[C@H](C(=O)O)[C@H](OCc1ccccc1)C(=O)Nc1ccc2c(c1)Cc1ccccc1-2 | 47 nM | 180 | 29 | 80 nM | 55 nM | 40 | 69 | 12 nM | Ratio IC50 [5]: 30; Ratio IC50 [6]: 83; Ratio IC50 [7]: 1.6
N[C@H](C(=O)O)[C@H](OCc1ccccc1)C(=O)Nc1ccc(Oc2cc(F)c(F)cc2Br)cc1 | 36 nM | 190 | 16 | 140 nM | 94 nM | 53 | 40 | 11 nM | Ratio IC50 [12]: 2; Ratio IC50 [13]: 78; Ratio IC50 [14]: 11; Ratio IC50 [15]: 20
N[C@H](C(=O)O)[C@H](OCC1CCCCC1)C(=O)O | 490 nM |  |  | 1600 nM | 2600 nM |  |  | 620 nM | Activity [16]: inactive; inhibition [17]: Active; Activity [18]: inactive; inhibition [19]: Active; inhibition [20]: Active; inhibition [21]: Active; Activity [22]: inactive
